Source: publication PMC3796951 (Psychopharmacology, 2012)
Where a name gives a salt, the structure may show the parent alone. Read-outs that look alike come from different tables or passages of the source.

Legend:
[1] = target: α1A (Homo sapiens, UniProt P35348); assay: Radioligand binding
[2] = target: α1B (Homo sapiens, UniProt P35368); assay: Radioligand binding
[3] = target: α1D (Homo sapiens, UniProt P25100); assay: Radioligand binding
[4] = target: α2A (Homo sapiens, UniProt P08913); assay: Radioligand binding
Sequence of α2A (P08913 whole entry): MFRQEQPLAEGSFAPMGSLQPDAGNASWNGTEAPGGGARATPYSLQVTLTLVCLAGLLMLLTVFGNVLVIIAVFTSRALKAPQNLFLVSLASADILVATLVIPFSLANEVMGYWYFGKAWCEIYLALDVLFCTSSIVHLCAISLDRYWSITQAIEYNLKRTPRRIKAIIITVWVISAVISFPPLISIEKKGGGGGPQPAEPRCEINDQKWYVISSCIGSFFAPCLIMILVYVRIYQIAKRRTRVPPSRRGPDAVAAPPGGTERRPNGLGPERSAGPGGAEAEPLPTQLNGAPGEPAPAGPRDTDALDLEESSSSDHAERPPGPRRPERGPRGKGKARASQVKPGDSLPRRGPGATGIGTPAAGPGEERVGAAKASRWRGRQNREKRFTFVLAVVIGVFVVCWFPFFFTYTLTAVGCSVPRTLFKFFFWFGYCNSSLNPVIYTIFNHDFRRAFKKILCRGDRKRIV

[5] = target: α2C (Homo sapiens, UniProt P18825); assay: Radioligand binding
Sequence of α2C (P18825 whole entry): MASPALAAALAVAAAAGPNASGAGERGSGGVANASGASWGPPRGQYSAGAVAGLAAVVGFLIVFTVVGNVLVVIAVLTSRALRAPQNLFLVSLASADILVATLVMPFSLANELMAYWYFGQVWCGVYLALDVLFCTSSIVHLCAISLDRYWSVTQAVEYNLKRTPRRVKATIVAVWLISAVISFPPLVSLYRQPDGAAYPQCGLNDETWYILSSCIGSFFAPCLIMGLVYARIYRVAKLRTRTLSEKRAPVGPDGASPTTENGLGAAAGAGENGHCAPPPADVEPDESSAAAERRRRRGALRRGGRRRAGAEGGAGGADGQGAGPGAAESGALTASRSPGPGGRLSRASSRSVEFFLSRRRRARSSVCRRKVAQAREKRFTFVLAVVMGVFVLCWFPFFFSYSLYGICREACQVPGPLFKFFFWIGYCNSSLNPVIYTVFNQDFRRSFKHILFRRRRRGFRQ

[6] = target: β2 (Homo sapiens, UniProt P07550); assay: Radioligand binding
Sequence of β2 (P07550 whole entry): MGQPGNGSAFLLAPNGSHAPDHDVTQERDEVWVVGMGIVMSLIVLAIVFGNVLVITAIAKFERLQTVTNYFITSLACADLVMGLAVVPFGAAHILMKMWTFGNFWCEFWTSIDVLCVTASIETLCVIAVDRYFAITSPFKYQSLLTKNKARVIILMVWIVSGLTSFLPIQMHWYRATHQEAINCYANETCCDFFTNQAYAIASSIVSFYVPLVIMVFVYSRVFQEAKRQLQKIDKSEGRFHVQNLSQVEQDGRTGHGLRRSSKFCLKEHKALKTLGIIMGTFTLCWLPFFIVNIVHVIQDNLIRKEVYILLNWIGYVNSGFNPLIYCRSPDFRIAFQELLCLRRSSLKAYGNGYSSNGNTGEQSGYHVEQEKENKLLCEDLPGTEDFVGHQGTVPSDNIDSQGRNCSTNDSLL

[7] = target: D3 (Rattus norvegicus, UniProt P19020); assay: Radioligand binding
Sequence of D3 (P19020 whole entry): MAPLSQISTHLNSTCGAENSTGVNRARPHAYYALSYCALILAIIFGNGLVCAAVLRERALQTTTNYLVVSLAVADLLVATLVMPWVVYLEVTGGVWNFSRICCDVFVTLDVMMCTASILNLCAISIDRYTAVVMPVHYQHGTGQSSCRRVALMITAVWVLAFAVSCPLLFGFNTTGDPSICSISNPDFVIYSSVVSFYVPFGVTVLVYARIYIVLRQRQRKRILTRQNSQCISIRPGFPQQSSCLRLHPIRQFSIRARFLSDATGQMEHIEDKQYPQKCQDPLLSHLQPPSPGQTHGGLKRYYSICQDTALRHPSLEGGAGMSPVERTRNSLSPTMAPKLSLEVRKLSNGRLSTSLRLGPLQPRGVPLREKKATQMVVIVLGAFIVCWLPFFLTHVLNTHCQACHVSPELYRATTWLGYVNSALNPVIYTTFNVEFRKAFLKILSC

[8] = target: H1 (Homo sapiens, UniProt P35367); assay: Radioligand binding
Sequence of H1 (P35367 whole entry): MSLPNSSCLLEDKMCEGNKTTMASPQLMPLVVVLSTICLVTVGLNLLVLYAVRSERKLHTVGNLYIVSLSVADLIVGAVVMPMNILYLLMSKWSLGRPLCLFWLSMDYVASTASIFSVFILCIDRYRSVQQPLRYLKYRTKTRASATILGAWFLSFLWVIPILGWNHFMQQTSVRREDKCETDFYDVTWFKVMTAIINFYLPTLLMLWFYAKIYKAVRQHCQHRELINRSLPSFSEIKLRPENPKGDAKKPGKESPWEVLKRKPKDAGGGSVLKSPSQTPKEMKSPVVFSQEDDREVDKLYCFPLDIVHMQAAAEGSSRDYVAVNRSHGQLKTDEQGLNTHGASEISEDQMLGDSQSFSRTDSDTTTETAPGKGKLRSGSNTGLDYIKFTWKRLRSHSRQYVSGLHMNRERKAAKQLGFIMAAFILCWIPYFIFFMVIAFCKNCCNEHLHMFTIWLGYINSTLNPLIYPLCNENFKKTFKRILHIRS

[9] = target: H2 (Homo sapiens, UniProt P25021); assay: Radioligand binding
Sequence of H2 (P25021 whole entry): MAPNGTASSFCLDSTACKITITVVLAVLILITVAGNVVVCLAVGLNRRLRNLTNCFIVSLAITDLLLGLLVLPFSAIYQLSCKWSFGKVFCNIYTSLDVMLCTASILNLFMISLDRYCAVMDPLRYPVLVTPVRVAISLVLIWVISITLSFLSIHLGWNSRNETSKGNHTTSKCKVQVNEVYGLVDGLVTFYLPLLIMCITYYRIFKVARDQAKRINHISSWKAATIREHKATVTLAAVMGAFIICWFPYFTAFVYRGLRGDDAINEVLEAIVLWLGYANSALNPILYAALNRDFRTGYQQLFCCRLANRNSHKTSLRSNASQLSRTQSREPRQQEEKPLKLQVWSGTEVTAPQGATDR

[10] = target: SERT (Homo sapiens, UniProt P31645); assay: Radioligand binding
[11] = target: Sigma-2 (Rattus norvegicus, UniProt Q5U3Y7); assay: Radioligand binding
Sequence of Sigma-2 (Q5U3Y7 whole entry): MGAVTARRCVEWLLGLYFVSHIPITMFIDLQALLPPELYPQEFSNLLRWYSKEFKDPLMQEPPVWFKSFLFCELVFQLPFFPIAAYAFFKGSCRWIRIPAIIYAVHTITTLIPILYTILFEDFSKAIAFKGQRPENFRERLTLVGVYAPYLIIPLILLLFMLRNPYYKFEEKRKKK

[12] = target: D1 (Homo sapiens, UniProt P21728); assay: Radioligand binding
[13] = target: D2 (Homo sapiens, UniProt P14416); assay: Radioligand binding
[14] = target: D4 (Homo sapiens, UniProt P21917); assay: Radioligand binding
[15] = target: D5 (Homo sapiens, UniProt P21918); assay: Radioligand binding
[16] = target: DAT (Homo sapiens, UniProt Q01959); assay: Radioligand binding
[17] = target: NET (Homo sapiens, UniProt P23975); assay: Radioligand binding
[18] = target: β1 (Homo sapiens, UniProt P08588); assay: Radioligand binding
[19] = target: β3 (Homo sapiens, UniProt P13945); assay: Radioligand binding
[20] = target: DOR (Homo sapiens, UniProt P41143); assay: Radioligand binding
[21] = target: MOR (Homo sapiens, UniProt P35372); assay: Radioligand binding
[22] = target: KOR (Homo sapiens, UniProt P41145); assay: Radioligand binding
[23] = target: EP3 (Homo sapiens, UniProt P43115); assay: Radioligand binding
[24] = target: EP4 (Homo sapiens, UniProt P35408); assay: Radioligand binding
[25] = target: H3 (Homo sapiens, UniProt Q9Y5N1); assay: Radioligand binding
[26] = target: H4 (Homo sapiens, UniProt Q9H3N8); assay: Radioligand binding
[27] = target: M1 (Homo sapiens, UniProt P11229); assay: Radioligand binding
[28] = target: M2 (Homo sapiens, UniProt P08172); assay: Radioligand binding
[29] = target: M3 (Homo sapiens, UniProt P20309); assay: Radioligand binding
[30] = target: M4 (Homo sapiens, UniProt P08173); assay: Radioligand binding
Sequence of M4 (P08173 whole entry): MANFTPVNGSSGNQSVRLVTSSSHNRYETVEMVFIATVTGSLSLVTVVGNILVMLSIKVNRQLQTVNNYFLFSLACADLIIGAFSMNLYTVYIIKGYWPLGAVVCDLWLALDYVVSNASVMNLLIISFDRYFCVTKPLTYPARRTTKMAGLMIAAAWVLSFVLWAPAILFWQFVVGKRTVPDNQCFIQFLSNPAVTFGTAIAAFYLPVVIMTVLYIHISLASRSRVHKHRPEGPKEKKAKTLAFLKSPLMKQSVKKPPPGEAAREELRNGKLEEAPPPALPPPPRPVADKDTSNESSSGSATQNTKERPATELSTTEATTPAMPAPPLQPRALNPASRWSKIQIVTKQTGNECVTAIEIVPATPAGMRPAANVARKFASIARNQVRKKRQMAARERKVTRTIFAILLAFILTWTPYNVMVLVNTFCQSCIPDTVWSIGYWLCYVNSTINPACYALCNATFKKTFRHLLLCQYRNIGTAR

[31] = target: M5 (Homo sapiens, UniProt P08912); assay: Radioligand binding
[32] = target: sigma-1 (Homo sapiens, UniProt Q99720); assay: Radioligand binding
[33] = tested on: Male Sprague–Dawley rats; assay: Behavioral Pattern Monitor; format: in vivo, rat
Method in brief: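 Male Sprague–Dawley rats (250–275 g at arrival), pair-housed under a reverse 12-h light–dark cycle, were handled the day before testing and were naïve to the BPM. Pargyline (0 or 10 mg/kg) was given 20 min before the test compound; all dosing was s.c. at 1 ml/kg, n=7–8. Ten min after dosing, rats were placed in the BPM and monitored for 60 min in darkness. Crossings between eight sectors were counted in 10-min bins, and spatial d was derived from X–Y paths.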

[34] = target: [3H]DOB-labeled 5-HT2A receptors; conditions: [3H]DOB-labeled 5-HT2A receptors (agonist high-affinity state) ref Egan et al. 2000; cited from earlier work
[35] = tested on: humans; conditions: hallucinogenic activity, parenteral ref Shulgin and Shulgin 1997; cited from earlier work
[36] = tested on: 5-HT2A receptor; conditions: higher affinity than 5-MeO-DMT ref Roth et al. 1997; Egan et al. 2000; cited from earlier work
[37] = tested on: MAOA; conditions: pargyline 10 mg/kg, s.c. ref Ortmann et al. 1984; cited from earlier work
[38] = tested on: MAOB; conditions: pargyline 10 mg/kg, s.c. ref Ortmann et al. 1984; cited from earlier work
[39] = Experiment 1, drug × time interaction, post hoc per 30-min block
[40] = read-out: Ki nM (±SEM), [3H]prazocin, cloned human receptor
[41] = read-out: Ki nM (±SEM), [3H]clonidine, cloned human receptor

Sequence of α1D (P25100 whole entry): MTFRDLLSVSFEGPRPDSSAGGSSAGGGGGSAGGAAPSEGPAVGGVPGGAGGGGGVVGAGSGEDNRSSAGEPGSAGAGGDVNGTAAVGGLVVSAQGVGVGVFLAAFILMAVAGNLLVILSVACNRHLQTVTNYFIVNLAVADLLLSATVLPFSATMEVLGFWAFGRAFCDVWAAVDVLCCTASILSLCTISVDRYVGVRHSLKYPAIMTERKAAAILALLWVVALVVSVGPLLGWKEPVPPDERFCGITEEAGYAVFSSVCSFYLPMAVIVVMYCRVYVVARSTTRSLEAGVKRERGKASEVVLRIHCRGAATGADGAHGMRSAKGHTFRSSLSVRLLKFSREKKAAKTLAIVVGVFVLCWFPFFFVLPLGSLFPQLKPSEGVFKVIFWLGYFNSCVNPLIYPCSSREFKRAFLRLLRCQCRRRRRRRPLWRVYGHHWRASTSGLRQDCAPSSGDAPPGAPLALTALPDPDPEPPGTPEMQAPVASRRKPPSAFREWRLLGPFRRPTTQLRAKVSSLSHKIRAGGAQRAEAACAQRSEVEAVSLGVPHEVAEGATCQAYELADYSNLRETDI
Sequence of α1A (P35348 whole entry): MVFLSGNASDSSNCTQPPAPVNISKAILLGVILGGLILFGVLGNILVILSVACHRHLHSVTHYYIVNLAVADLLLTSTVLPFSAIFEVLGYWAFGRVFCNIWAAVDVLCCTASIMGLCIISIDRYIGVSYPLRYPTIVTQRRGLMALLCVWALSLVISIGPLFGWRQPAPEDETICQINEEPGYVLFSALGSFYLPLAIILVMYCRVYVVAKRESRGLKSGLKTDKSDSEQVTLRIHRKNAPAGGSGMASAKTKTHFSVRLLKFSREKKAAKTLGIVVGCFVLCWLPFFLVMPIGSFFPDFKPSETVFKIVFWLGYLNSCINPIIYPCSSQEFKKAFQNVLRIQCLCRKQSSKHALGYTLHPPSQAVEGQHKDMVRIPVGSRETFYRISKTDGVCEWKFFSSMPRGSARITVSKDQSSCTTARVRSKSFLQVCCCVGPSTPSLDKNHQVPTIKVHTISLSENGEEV
Sequence of α1B (P35368 whole entry): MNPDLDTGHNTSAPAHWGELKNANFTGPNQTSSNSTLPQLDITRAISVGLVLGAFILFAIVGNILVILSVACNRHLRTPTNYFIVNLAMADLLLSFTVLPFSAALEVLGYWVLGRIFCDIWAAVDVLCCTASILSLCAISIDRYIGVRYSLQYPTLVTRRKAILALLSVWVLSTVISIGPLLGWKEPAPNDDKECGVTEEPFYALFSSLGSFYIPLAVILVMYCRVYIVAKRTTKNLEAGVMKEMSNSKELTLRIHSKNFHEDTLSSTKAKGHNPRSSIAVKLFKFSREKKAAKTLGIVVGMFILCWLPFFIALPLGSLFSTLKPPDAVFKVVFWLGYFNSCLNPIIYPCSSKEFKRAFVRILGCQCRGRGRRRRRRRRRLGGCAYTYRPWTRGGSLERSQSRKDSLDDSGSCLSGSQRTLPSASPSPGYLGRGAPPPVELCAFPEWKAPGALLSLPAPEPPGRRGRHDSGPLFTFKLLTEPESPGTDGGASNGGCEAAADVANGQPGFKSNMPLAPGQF

COc1ccc2[nH]cc(CCN(C)C)c2c1.O=C(O)C(=O)O [5-MeO-DMT, 5-Methoxy-N, N-dimethyltryptamine oxalate]
Ki [1]: 4370 nM | Ki [2]: 2190 nM | Ki [3]: 439 nM | Ki [4]: 938 nM | Ki [5]: 206 nM | Ki [6]: 2680 nM | Ki [7]: > 10000 nM | Ki [8]: 7580 nM | Ki [9]: > 10000 nM | Ki [10]: 3600 nM | Ki [11]: 3690 nM | Ki [12]: > 10 µM | Ki [13]: > 10 µM | Ki [14]: > 10 µM | Ki [15]: > 10 µM | Ki [16]: > 10 µM | Ki [17]: > 10 µM | Ki [18]: > 10 µM | Ki [19]: > 10 µM | Ki [20]: > 10 µM | Ki [21]: > 10 µM | Ki [22]: > 10 µM | Ki [23]: > 10 µM | Ki [24]: > 10 µM | Ki [25]: > 10 µM | Ki [26]: > 10 µM | Ki [27]: > 10 µM | Ki [28]: > 10 µM | Ki [29]: > 10 µM | Ki [30]: > 10 µM | Ki [31]: > 10 µM | Ki [32]: > 10 µM | Effect on crossings (locomotor activity) ([33]; Experiment 1, 0.1 mg/kg s.c. after pargyline 10 mg/kg): reduced crossings during the first half-hour, but did not increase activity during the second half-hour | Effect on spatial d ([33]; Experiment 1, 1.0 mg/kg s.c. after pargyline 10 mg/kg, second half-hour of session (p<0.01)): significantly reduced spatial d | Effect on spatial d ([33]; Experiment 1, 0.01 and 0.1 mg/kg s.c. after pargyline 10 mg/kg): no effect on spatial d | Effect on crossings (locomotor activity) ([33]; Experiment 1, 0.1 and 1.0 mg/kg s.c., vehicle-pretreated rats): reduced crossings | Effect on spatial d [33, 39]: post hoc analysis failed to confirm this for any specific 30-min block | Effect on crossings (locomotor activity) ([33]; Experiment 3, 0.3 to 3.0 mg/kg s.c. alone, first 10 min of testing (p<0.01)): significantly reduced crossings | Effect on spatial d ([33]; Experiment 3, 0.3 to 3.0 mg/kg s.c. alone, first or second half-hour, post hoc): failed to alter spatial d significantly | Biphasic effects on locomotor activity ([33]; Experiment 3, alone, up to 3 mg/kg s.c.): did not induce biphasic effects on locomotor activity | Ki [34]: 0.09 µM | Active parenteral dose in humans [35]: 2 to 3 mg

CN(C)CCc1c[nH]c2ccc(O)cc12 [bufotenine, 5-hydroxy-DMT]
Affinity for the 5-HT2A receptor relative to 5-MeO-DMT [36]: 10 fold

C#CCN(C)Cc1ccccc1 [pargyline, pargyline hydrochloride]
Effect on spatial d [33, 39]: post hoc analysis failed to confirm this for any specific 30-min block | MAOA inhibition [37]: 78% | MAOB inhibition [38]: 92%

COc1ccc2[nH]cc(CCN(C)C)c2c1 [α,α,β,β-tetradeutero-5-MeO-DMT, α,α,β,β-Tetradeutero-5-methoxy-N,N-dimethyltryptamine (2:1) fumarate]
Ki [1, 40]: 1010 nM | Ki [2, 40]: 841 nM | Ki ([3]; read-out: Ki nM (±SEM), [125I]HEAT, cloned human receptor): 202 nM | Ki [4, 41]: 1870 nM | Ki [5, 41]: 274 nM | Ki ([6]; read-out: Ki nM (±SEM), [3H]CGP12177, cloned human receptor): 4560 nM | Ki ([7]; read-out: Ki nM (±SEM), [3H]N-methyl-spiperone, cloned rat receptor): 7090 nM | Ki ([8]; read-out: Ki nM (±SEM), [3H]pyrilamine, cloned human receptor): > 10000 nM | Ki ([9]; read-out: Ki nM (±SEM), [3H]tiotidine, cloned human receptor): 7160 nM | Ki ([10]; read-out: Ki nM (±SEM), [3H]citalopram, cloned human transporter): 2760 nM | Ki ([11]; read-out: Ki nM (±SEM), [3H]DTG, rat): 7170 nM

O=C(O)/C=C/C(=O)O.[2H]C([2H])(c1c[nH]c2ccc(OC)cc12)C([2H])([2H])N(C)C.[2H]C([2H])(c1c[nH]c2ccc(OC)cc12)C([2H])([2H])N(C)C [α,α,β,β-tetradeutero-5-MeO-DMT, α,α,β,β-Tetradeutero-5-methoxy-N,N-dimethyltryptamine (2:1) fumarate]
Effect on spatial d ([33]; Experiment 2, 3.0 mg/kg s.c., first 30 min of the session (p<0.01)): significantly increased spatial d | Effect on spatial d ([33]; Experiment 2, 3.0 mg/kg s.c., second 30 min of the session (p<0.01)): significantly reduced spatial d | Effect on crossings (locomotor activity) ([33]; Experiment 2, 0.3, 1.0 and 3.0 mg/kg s.c., first 20 min of the session): significantly reduced crossings | Delayed increase in locomotor activity ([33]; Experiment 2, 0.3 and 1.0 mg/kg s.c.): Neither of the lower doses tested (0.3 and 1.0 mg/kg) induced a delayed increase in activity
